High-throughput results: PubChem, several laboratories
Rows were chosen to be rich in hits. Some 1.9% of all compounds tested hit in one or more screens of this group.
proCasp3 act – activators of human procaspase-3 D3A mutant, primary screen, biochemical, absorbance, PC-3 D3A mutant, single concentration. recombinant procaspase-3 D3A, Ac-DEVD-pNA absorbance 405 nm. activation, % at 8.5 µM. 330,000 tested, 0.11% active;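 active = activation above the mean of all tested compounds plus 3 SD, cut at about 21% in these data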;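 also: 0% = DMSO alone and 100% = DMSO wells spiked with extra 5 µM PC-3 D3A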
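Technique: 405 nm absorbance of p-nitroaniline, reads at 0 and 120 min; Test system: Procaspase-3 D3A mutant; Incubation: 1 h enzyme-compound preincubation, then 2 h substrate reaction, 25 °C; Repeats: singlicate, each compound tested once; Benchmarks: low control DMSO wells, high control DMSO plus 5 µM PC-3 D3A.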
PLC-beta3 inh – human PLC-beta3 inhibitors, primary screen, biochemical, fluorescence. 1-phosphatidylinositol 4,5-bisphosphate phosphodiesterase beta-3 (Homo sapiens), Q01970. Purified PLC-beta3, fluorogenic substrate. inhibition, % at 12.2 µM. 370,000 tested, 0.18% active; in the data active = inhibition above about 11%;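 also: 0% = median of compound wells on plate and 100% = full blocker control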
procasp7 counter – procaspase-7 activators, primary screen, counter-screen for procaspase-3 activator project, biochemical, absorbance, HTS, human; Caspase-7 (Homo sapiens), P55210; recombinant procaspase-7, Ac-DEVD-pNA absorbance 405 nm; D23A/D198A/D206A triple mutant, cannot self-cleave; scale: DMSO 0, 5 µM enzyme 100; activation, % at 8.5 µM; 330,000 tested, 0.093% active; AID 463210, 2010;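 active = percent activation above the screen-wide mean plus 3 SD, cut at about 25% in these data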
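Material: Procaspase-7 triple mutant (PC-7 D3A) | Quantity: 2 µM procaspase-7 mutant as dispensed | Reagent: DEVD-pNA substrate | Times: 1 h preincubation, 2 h reaction | Technique: 405 nm absorbance of p-nitroaniline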
PLC-gamma1 inh – PLC-gamma1 enzyme inhibitors, primary screen, biochemical, fluorescence, purified enzyme; 1-phosphatidylinositol 4,5-bisphosphate phosphodiesterase gamma-1 (Homo sapiens), P19174; fluorogenic substrate; inhibition, % at 12.2 µM; 370,000 tested, 0.84% active; AID 720700, 2013
HGIII-sPLA2 inh – human group III sPLA2 inhibitors, primary screen, biochemical, QFRET, BODIPY PC-A2 liposome substrate; 370,000 tested, 0.56% active; inhibition, % at 12.2 µM; QFRET BODIPY PC-A2 liposome hydrolysis, fluorescence; Group 3 secretory phospholipase A2 (Homo sapiens), Q9NZ20;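 active = inhibition above mean plus 3 SD of compounds lying within the high and low control bounds, cut at about 19% in these data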;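 also: 0% = median of test compound wells and 100% = no enzyme DMSO wells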
Target sequence (Q9NZ20 whole entry, looked up): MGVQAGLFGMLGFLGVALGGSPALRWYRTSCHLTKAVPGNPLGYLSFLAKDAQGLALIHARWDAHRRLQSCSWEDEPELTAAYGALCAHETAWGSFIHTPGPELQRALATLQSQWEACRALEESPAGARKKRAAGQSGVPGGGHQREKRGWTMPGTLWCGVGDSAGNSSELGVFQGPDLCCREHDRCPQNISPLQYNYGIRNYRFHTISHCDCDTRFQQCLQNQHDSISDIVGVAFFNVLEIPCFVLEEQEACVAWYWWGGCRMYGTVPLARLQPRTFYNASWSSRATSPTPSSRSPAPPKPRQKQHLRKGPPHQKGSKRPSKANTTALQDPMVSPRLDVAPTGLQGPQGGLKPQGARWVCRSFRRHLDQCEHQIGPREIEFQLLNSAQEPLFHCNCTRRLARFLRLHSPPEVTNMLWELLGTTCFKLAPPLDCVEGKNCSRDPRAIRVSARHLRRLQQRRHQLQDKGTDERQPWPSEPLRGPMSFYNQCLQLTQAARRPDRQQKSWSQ
Arr AP2 block – inhibitors of beta-arrestin/AP2 binding, primary screen, biochemical, GPCR trafficking, flow cytometry. beta-arrestin 1 C-terminal peptide binding to AP2 beta2-adaptin appendage (human). FITC-arrestin peptide / GST-AP2 beads; AP2 beta2 appendage carries R879A mutation. inhibition, % at 10 µM. 340,000 tested, 0.31% active. AID 504490, 2011;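 active = inhibition above a set limit, near 3 SD of compounds lacking own fluorescence, cut at about 54% in these data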;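 also: plate controls were DMSO wells for no effect and 5 µM unlabelled arrestin peptide for full effect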
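Test system: GST-tagged AP2 beta2-adaptin appendage (R879A) on 4 µm glutathione beads; also added: fluorescein-tagged arrestin peptide at 50 nM final; timing: 12 min plus 1 h, RT; signal: flow cytometry, FL1 (488/535 nm); read-out: percent drop in bead-associated FITC signal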
PLCgamma1 ctr – PLC-gamma1 enzyme inhibitors, counter-screen for PLC-beta3 inhibitor project, biochemical, fluorescence. shares compounds with PLC-gamma1 inh. purified PLC-gamma1, fluorogenic substrate. inhibition, % at 12.3 µM. 3,300 tested, 3.1% active
PLCbeta3 conf – PLC-beta3 inhibitor confirmation, biochemical, fluorescence, purified enzyme. shares compounds with PLC-gamma1 inh. fluorogenic substrate fluorescence. inhibition, % at 12.3 µM. 3,300 tested, 1% active. AID 743261, 2014; in the data active = inhibition above about 11%
* marks the source's active call; other numbers are inactive results; / = not tested or not shown. Rule as the data show it, unless noted: active = inhibition above about 9.5%; inactive = the rest.

SMILES	proCasp3 act	PLC-beta3 inh	procasp7 counter	PLC-gamma1 inh	HGIII-sPLA2 inh	Arr AP2 block	PLCgamma1 ctr	PLCbeta3 conf
O=C(Nn1c(C2CCC2)nc2ccccc2c1=O)C1CCC1	-1	0	-4	0	-5	-4	/	/
COCCNC(=O)CN(C(=O)CCC(=O)Nc1ccccn1)c1cc(C)ccc1C	7	10	6	13*	8	35	9	-1
Cc1ccc(SCCNC(=O)C(C)C)cc1	0	5	-3	9.7*	4	4	-12	-2
COc1cc(OC)c(S(=O)(=O)Nc2ccccc2N2CCOCC2)cc1NC(C)=O	3	1	9	4	-3	1	/	/
CC(=O)Nc1ccc(/C=N/NC(=S)NC(C)C)cc1	-8	3	3	12*	11	-3	-6	1
CC(=O)N1CCc2cc(S(=O)(=O)NCCC(=O)N(C)C3CCCCC3)ccc21	/	3	/	1	7	/	/	/
COn1c(-n2nc(C)cc2C)nc2ccccc2c1=O	-9	0	6	-1	9	-5	/	/
CC(=NN1CCN(Cc2ccccc2Cl)CC1)c1ccc(O)cc1	/	10	/	16*	11	/	-3	-4
O=C(CCCNS(=O)(=O)c1ccc(Cl)c(Cl)c1)NCCc1ccccn1	-4	-6	8	-1	1	-31	/	/
CCN1CCN(CC(=O)Nc2ccc(N(C)C)cc2)CC1	3	0	-7	6	1	1	/	/
Cc1ccc(S(=O)(=O)Nc2ccc(Cl)cc2O)cc1	/	0	/	2	-19	/	/	/
Cc1ccc(C(=O)NNC(=O)c2ccccc2OCc2c(C)noc2C)cc1	/	2	/	-1	-5	0	/	/
COCCn1c(=O)c2ccccc2c2ccccc2c1=O	0	2	11	3	2	37	/	/
CCOC(=O)[C@@H](NC(=O)[C@@H]1CC=C[C@@H]2CCN(Cc3ccc(Cl)cc3)C(=O)[C@@H]21)C(C)C	/	-3	/	-3	-5	/	/	/
CN1CCC(N[C@@H](Cc2ccccc2)C(=O)NCC(c2ccccc2)c2ccccc2)(C(=O)NC2CCCCC2)CC1	/	9	/	12*	-16	/	-1	1
CCC(OC(=O)C(NC(=O)c1ccccc1)c1ccccc1)C(=O)Nc1cc(C)on1 (stereo not given)	0	0	4	12*	-1	-4	-8	-10
COc1ccc(S(=O)(=O)NCCCN2CCCC2=O)cc1OC	2	-2	3	10.0*	1	8	-1	2
C[C@H]1[C@@H](N(C)Cc2ccccc2)CC[C@@]23CCCN2C(=O)CCC[C@@H]13	/	-1	/	0	2	/	/	/
CCCNC(=O)C[C@H]1CC[C@H]2[C@@H](COc3ccc(NC(=O)Nc4ccc(C#N)cc4)cc3C(=O)N2C)O1	/	2	/	6	-22	/	/	/
CCOC(=O)CC[C@@H]1CC[C@]2(CCCN(Cc3cccs3)C2)O1	/	2	/	2	1	/	/	/
Cc1noc(C)c1-c1nnc(-c2ccc(C(F)(F)F)cc2)o1	12	1	8	10*	9	12	5	2
CSc1nc(=O)n(CCC#N)nc1SC	/	12*	/	1	3	/	1	4
COc1ccc(S[C@]2(C(=O)N3CCN(c4ncccn4)CC3)CC(=O)N(C(=O)CCc3ccccc3)[C@@H]2c2ccc(OC)cc2)cc1	/	0	/	1	1	/	/	/
COc1ccc(C(=O)CN2C(=O)C(C)(C)Oc3ccc(C(=O)N4CCCCCC4)cc32)cc1	1	23*	-5	4	-12	39	-6	-2
CC(C)Nc1nc(NC(C)C)nc(N(C)n2cnnc2)n1	3	5	8	9.9*	-3	-8	-4	-3
SMILES	proCasp3 act	PLC-beta3 inh	procasp7 counter	PLC-gamma1 inh	HGIII-sPLA2 inh	Arr AP2 block	PLCgamma1 ctr	PLCbeta3 conf
Cc1cc(SCC(=O)N2CCCC2=O)nc2ccccc12	2	-1	-2	12*	-9	23	-3	-4
Cc1ccccc1NC(=S)NCCC(c1ccccc1)c1ccccc1	7	2	2	10*	-4	-8	0	-1
C=CCOC(=O)N[C@H](c1cccc(OC)c1)[C@H](C)/C=C/CC(=O)OC	/	1	/	0	13	/	/	/
Cn1cnnc1SCC(=O)n1c2ccccc2c2ccccc21	-2	8	7	14*	-11	-6	-10	-6
O=C(CSc1nnc(-c2cccs2)o1)c1ccc2c(c1)OCO2	/	-1	/	0	-13	/	/	/
CN(C)c1ccc(CNC(=O)C2(C)Cc3c(-c4cccc(C(N)=O)c4)ccnc3O2)cc1 (stereo not given)	/	0	/	10.0*	19	/	-5	-3
O=C(Nc1cccc([N+](=O)[O-])c1)Nc1ccc2c(c1)OCCO2	3	-1	7	10*	-20	-3	1	3
CCNC(=O)C1(C)CCN1C(=O)CCc1cccc(Cl)c1 (stereo not given)	/	8	/	14*	-3	/	-8	-4
Cc1ccc(OCCn2c(CCNC(=O)C3CCCCC3)nc3ccccc32)cc1	/	9	/	7	1	/	/	/
Cc1nn(C(=O)N2CCOCC2)c(C)c1CN1C(=O)c2ccccc2C1=O	-3	-3	3	-1	0	5	/	/
COC1=C[C@H](C(=O)NCc2ccc(Br)cc2)[C@H](C)[C@@H](c2ccccc2)CC1=O	/	-2	/	2	-16	/	/	/
O=C(CSc1nnc(-c2ccccn2)n1-c1ccc(Cl)cc1)Nc1ccc2c(c1)OCCO2	/	1	/	-2	-3	/	/	/
Cc1cc(Oc2ccc([N+](=O)[O-])cc2)nc(N2CCOCC2)n1	-7	7	12	12*	7	-7	-1	-7
